Consider 21 compounds from ChEMBL document CHEMBL1143579, “Synthesis and pharmacology of N1-substituted piperazine-2,3-dicarboxylic acid derivatives acting as NMDA receptor antagonists” (J Med Chem, 2005).

The structures appear in SMILES notation.

The target in experiment [1] is Glutamate NMDA receptor; Grin1/Grin2b (Rattus norvegicus, UniProt P35439+Q00960). Kind of experiment: Inhibitory constant against (S)-glutamate and glycine evoked currents mediated by N-methyl-D-aspartate glutamate receptor NR1a/NR2B expressed in Xenopus oocytes. The format is cell-based, Oocyte. The essentials:
(§1)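 Xenopus laevis oocytes were injected with NR1a and NR2 subunit RNA (1:3 molar ratio, 15-30 ng total) and held in ND-96 at 17 °C for 1-5 days. Currents were recorded by two-microelectrode voltage clamp at a holding potential of […] in 116 mM NaCl, 2 mM KCl, 2 mM BaCl2, 5 mM HEPES, pH 7.4. The steady plateau response to bath-applied 10 µM L-glutamate plus 10 µM glycine was measured. Apparent Ki was obtained as IC50(obs)/(1 + [agonist]/EC50).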

Experiment [2] addresses Glutamate NMDA receptor; Grin1/Grin2c (Rattus norvegicus, UniProt P35439+Q00961). In words: Inhibitory constant against (S)-glutamate and glycine evoked currents mediated by N-methyl-D-aspartate glutamate receptor NR1a/NR2C expressed in Xenopus oocytes. It counts as cell-based, Oocyte. The essentials: as §1
Experiment [3] in a line: Inhibitory constant against (S)-glutamate and glycine evoked currents mediated by N-methyl-D-aspartate glutamate receptor NR1a/NR2D expressed in Xenopus oocytes. The format is cell-based, Rattus norvegicus. To be noted: oocyte. The essentials:
(§2)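 Xenopus laevis oocytes were injected with NR1a and NR2 subunit RNA (1:3 molar ratio, 15-30 ng total) and held in ND-96 at 17 °C for 1-5 days. The steady plateau response to bath-applied 10 µM L-glutamate plus 10 µM glycine was measured. Apparent Ki was obtained as IC50(obs)/(1 + [agonist]/EC50).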

Experiment [4] deals with Glutamate NMDA receptor; Grin1/Grin2a (Rattus norvegicus, UniProt P35439+Q00959). Kind of experiment: Inhibitory constant against (S)-glutamate and glycine evoked currents mediated by N-methyl-D-aspartate glutamate receptor NR1a/NR2A expressed in Xenopus oocytes. It counts as cell-based, Oocyte. The essentials: as §2
Sequence of Glutamate NMDA receptor; Grin1/Grin2a (Q00959 whole entry, other chains not shown): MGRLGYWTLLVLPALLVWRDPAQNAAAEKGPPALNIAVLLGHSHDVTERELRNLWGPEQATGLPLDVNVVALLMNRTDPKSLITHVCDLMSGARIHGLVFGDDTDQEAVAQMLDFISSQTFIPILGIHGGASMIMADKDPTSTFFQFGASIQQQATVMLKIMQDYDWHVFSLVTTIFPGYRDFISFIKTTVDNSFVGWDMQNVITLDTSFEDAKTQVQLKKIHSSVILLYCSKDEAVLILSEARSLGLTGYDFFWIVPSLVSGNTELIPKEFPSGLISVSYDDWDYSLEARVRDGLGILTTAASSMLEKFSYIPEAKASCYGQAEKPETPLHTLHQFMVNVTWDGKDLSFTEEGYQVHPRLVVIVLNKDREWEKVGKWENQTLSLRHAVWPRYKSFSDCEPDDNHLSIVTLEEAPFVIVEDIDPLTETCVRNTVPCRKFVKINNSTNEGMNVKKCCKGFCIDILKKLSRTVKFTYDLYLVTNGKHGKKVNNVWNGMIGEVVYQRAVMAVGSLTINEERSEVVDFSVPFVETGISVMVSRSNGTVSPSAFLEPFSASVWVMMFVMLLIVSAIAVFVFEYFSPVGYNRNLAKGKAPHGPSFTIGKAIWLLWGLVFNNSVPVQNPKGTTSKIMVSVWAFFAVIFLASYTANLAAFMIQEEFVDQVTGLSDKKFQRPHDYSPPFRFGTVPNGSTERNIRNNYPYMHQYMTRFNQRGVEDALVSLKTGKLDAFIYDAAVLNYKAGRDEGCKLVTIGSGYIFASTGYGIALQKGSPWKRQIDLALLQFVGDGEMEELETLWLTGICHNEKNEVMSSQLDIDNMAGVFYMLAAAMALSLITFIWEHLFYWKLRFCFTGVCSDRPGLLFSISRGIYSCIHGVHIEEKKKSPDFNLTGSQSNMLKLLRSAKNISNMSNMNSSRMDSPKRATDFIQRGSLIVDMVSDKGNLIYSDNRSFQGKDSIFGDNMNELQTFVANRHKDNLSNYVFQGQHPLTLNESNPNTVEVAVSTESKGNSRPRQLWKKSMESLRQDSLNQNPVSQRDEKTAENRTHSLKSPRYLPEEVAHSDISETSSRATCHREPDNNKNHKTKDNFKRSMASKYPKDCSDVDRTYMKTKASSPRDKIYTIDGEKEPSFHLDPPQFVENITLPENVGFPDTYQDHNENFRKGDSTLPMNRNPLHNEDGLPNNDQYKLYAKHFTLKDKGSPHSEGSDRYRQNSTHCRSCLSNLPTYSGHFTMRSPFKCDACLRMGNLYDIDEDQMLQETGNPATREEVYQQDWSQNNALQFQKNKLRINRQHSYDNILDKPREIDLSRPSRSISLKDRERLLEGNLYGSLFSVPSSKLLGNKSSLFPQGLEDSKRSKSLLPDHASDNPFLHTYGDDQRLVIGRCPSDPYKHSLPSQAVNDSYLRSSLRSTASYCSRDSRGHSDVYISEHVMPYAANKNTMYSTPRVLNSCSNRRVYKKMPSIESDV

Sequence of Glutamate NMDA receptor; Grin1/Grin2b (Q00960 whole entry, other chains not shown): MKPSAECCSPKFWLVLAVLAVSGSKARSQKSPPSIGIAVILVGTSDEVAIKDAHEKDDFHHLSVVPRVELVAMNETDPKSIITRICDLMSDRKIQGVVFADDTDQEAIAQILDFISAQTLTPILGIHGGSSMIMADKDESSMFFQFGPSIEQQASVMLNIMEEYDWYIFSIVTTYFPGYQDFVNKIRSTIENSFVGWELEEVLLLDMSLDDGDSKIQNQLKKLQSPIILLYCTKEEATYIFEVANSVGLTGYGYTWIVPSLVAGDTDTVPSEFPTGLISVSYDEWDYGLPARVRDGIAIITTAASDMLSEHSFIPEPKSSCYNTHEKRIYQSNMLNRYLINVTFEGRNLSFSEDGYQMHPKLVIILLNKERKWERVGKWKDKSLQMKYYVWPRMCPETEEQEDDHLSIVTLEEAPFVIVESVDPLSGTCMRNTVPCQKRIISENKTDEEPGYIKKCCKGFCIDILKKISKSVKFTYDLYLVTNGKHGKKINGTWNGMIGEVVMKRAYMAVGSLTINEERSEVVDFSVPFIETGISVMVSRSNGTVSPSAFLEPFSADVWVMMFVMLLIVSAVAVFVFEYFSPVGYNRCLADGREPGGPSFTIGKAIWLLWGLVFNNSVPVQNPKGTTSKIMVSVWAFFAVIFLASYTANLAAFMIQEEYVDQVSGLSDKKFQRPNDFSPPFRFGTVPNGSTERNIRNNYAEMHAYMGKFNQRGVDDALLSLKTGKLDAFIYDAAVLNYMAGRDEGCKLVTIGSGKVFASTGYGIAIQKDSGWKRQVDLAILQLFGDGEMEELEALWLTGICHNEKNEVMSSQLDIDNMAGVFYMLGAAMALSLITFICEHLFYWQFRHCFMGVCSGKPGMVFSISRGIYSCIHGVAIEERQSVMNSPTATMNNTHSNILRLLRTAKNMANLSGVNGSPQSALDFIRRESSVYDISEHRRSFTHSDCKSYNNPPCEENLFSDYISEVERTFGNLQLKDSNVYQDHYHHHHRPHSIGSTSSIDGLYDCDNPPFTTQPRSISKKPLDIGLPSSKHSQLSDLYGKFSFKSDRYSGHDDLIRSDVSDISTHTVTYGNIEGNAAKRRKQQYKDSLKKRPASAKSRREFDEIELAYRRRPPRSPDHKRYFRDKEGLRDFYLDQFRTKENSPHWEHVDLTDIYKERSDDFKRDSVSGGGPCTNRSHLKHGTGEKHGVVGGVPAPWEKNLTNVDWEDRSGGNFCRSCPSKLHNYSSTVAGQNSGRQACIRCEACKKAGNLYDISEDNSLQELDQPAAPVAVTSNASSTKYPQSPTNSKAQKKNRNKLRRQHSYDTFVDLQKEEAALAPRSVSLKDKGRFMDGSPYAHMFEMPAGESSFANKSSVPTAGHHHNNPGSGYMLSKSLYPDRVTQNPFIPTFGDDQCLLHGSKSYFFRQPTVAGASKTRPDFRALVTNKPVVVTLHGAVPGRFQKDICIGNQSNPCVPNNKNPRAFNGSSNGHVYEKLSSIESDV
Sequence of Glutamate NMDA receptor; Grin1/Grin2c (Q00961 whole entry, other chains not shown): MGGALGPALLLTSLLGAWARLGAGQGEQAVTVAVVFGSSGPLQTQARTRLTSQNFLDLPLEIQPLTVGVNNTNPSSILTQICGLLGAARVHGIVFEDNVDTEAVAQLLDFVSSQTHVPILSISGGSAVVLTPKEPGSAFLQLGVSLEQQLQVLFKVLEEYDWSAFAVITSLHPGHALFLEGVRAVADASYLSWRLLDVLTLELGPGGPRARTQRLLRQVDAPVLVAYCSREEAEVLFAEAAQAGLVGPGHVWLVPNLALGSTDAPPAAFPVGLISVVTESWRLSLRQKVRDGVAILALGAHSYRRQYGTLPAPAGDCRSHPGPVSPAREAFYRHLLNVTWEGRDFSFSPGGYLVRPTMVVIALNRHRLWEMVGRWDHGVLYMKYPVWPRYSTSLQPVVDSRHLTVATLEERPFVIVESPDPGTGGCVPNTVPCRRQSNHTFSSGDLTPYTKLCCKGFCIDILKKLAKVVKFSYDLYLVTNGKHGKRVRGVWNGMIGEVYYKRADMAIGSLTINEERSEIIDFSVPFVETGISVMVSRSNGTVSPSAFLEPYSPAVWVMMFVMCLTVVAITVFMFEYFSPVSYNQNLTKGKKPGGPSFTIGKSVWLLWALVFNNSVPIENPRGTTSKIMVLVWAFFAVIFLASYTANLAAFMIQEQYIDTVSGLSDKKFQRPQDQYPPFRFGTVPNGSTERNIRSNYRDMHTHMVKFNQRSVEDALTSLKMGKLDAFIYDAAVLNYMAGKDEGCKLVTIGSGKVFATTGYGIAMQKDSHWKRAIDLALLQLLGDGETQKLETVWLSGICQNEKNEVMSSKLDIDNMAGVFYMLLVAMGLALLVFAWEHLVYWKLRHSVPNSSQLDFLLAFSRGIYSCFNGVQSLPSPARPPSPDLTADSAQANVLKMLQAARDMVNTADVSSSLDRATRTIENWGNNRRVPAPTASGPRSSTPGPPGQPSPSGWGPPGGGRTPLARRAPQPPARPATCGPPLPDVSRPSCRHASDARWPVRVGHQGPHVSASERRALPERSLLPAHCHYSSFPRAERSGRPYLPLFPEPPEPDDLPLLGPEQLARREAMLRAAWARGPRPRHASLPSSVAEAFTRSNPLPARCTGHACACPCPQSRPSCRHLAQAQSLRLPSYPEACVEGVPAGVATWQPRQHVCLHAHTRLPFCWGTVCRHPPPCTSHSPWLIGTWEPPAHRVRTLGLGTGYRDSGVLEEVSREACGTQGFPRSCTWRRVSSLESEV

A word on the Ki: it is a dissociation constant, usually derived from enzyme kinetics or from competition with a known ligand. In the case of `O=C(O)[C@H]1NCCN(C(=O)c2ccc(-c3ccccc3Br)cc2)[C@H]1C(=O)O`, the Ki in experiment [1] came to 22.1 µM; in experiment [2], 8.49 µM; in experiment [3], 12.9 µM; in experiment [4], 42.9 µM.
The like results for `O=C(O)[C@H]1NCCN(C(=O)/C=C/c2ccccc2)[C@H]1C(=O)O` were, in that order, 18 µM, 27 µM, 59.7 µM and 13.2 µM.
As for `C[C@H](NC(c1cccc2nc(O)c(O)nc12)P(=O)(O)O)c1ccc(Br)cc1` (stereo partly specified), the Ki in experiment [1] amounted to 0.067 µM; in experiment [2], 0.0116 µM; in experiment [3], 0.037 µM; in experiment [4] it was 0.0054 µM.
The like results for `O=C(O)[C@H]1CN(CCCP(=O)(O)O)CCN1` were, in that order, 0.27 µM, 0.63 µM, 1.99 µM and 0.041 µM.
The like results for `N[C@H](CCCCCP(=O)(O)O)C(=O)O` were, in that order, 4.14 µM, 6.42 µM, 17.1 µM and 0.49 µM.
As for `O=C(O)[C@H]1NCCN(C(=O)c2ccc3c(c2)CCc2cc(Br)ccc2-3)[C@H]1C(=O)O`, the Ki was found to be 2.15 µM in experiment [1], 0.66 µM in experiment [2], 1.03 µM in experiment [3] and 3.88 µM in experiment [4].
`O=C(O)[C@H]1NCCN(S(=O)(=O)c2ccc(-c3ccccc3)cc2)[C@H]1C(=O)O`: the Ki in experiment [1] is 16.2 µM; in experiment [2], 8.67 µM; in experiment [3] it was 10.9 µM; in experiment [4], 13.6 µM.
With `O=C(O)[C@H]1NCCN(C(=O)c2ccc3c(c2)Cc2ccccc2-3)[C@H]1C(=O)O`, the Ki in experiment [1] worked out at 3.25 µM; in experiment [2], 1.17 µM; in experiment [3], 2.17 µM.
Consider `O=C(O)[C@H]1NCCN(C(=O)c2ccc3ccc4ccccc4c3c2)[C@H]1C(=O)O`, for which the Ki in experiment [1] came out at 19.3 µM; in experiment [2], 4.22 µM; in experiment [3], 2.78 µM; in experiment [4], 14.2 µM.
The like results for `O=C(O)[C@H]1NCCN(C(=O)c2ccc3c(ccc4cc(Br)ccc43)c2)[C@H]1C(=O)O` were, in that order, 0.25 µM, 0.0994 µM, 0.15 µM and 0.32 µM.
For `O=C(O)[C@H]1NCCN(C(=O)c2ccc3ccccc3c2)[C@H]1C(=O)O`, the Ki in experiment [1] turned out to be 18.2 µM; in experiment [2], 3.89 µM.
Take `O=C(O)[C@H]1NCCN(C(=O)c2ccc3c(c2)CCc2ccccc2-3)[C@H]1C(=O)O`: the Ki was 0.76 µM in experiment [1], 0.29 µM in experiment [2], 0.57 µM in experiment [3] and 1.54 µM in experiment [4].
The like results for `O=C(O)[C@H]1NCCN(C(=O)c2ccc(-c3ccccc3)cc2)[C@H]1C(=O)O` were, in that order, 5.01 µM, 8.98 µM, 4.29 µM and 15.8 µM.
As for `O=C(O)[C@H]1NCCN(C(=O)c2ccccc2)[C@H]1C(=O)O`, the Ki in experiment [1], in experiment [2], in experiment [3] and in experiment [4] was above 100 µM each time.
For the compound `O=C(O)[C@H]1NCCN(C(=O)/C=C/c2ccc3ccccc3c2)[C@H]1C(=O)O`, the Ki in experiment [1] worked out at 0.3 µM; in experiment [2], 0.85 µM; in experiment [3], 1.94 µM; in experiment [4], 0.84 µM.
Taken in the same sequence, the figures for `O=C1c2ccccc2-c2ccc(C(=O)N3CCN[C@H](C(=O)O)[C@@H]3C(=O)O)cc21` were 9.36 µM, 4.42 µM, 6.45 µM and 7.97 µM.
Take `O=C(O)[C@@H]1NCCN(C(=O)c2ccc3c(ccc4ccccc43)c2)[C@H]1C(=O)O`: the Ki in experiment [1] was 9.08 µM; in experiment [2] it was 4.88 µM; in experiment [3], 6.03 µM; in experiment [4] it was 10.5 µM.
With `O=C(O)[C@H]1NCCN(C(=O)c2ccc(-c3ccc(F)cc3)cc2)[C@H]1C(=O)O`, the inhibition constant (Ki) in experiment [1] amounted to 13.4 µM; in experiment [2], 7.38 µM; in experiment [3] it was 8.02 µM; in experiment [4] it was 8.78 µM.
Taken in the same sequence, the figures for `N[C@H](CCCP(=O)(O)O)C(=O)O` were 0.46 µM, 1.64 µM, 3.71 µM and 0.28 µM.
Taken in the same sequence, the figures for `O=C(O)[C@H]1NCCN(C(=O)c2ccc3c(ccc4ccccc43)c2)[C@H]1C(=O)O` were 0.31 µM, 0.096 µM, 0.125 µM and 0.55 µM.
The like results for `O=C(O)[C@H]1NCCN(Cc2ccc3c(ccc4ccccc43)c2)[C@H]1C(=O)O` were, in that order, 10.2 µM, 2.67 µM, 3.18 µM and 11.2 µM.
